Screening data: PubChem, several laboratories
Rows were chosen to be rich in hits. Some 3.2% of all compounds tested hit in one or more screens of this group.
UBC13 inh = UBC13 polyubiquitin chain formation inhibitors, primary screen, biochemical, TR-FRET, uHTS | 0.47% of 330,000 active | inhibition, % at 20 µM | Ubiquitin-conjugating enzyme E2 N (Homo sapiens), P61088; in the data active = inhibition above about 45%, passing the limit was not always enough
MEKK3 PB1 HTS = modulators of MEKK3-MEK5 PB1 binding, primary screen, biochemical, wildtype MEKK3, multiplex bead flow cytometry, Alexa488-MEK5 | Mitogen-activated protein kinase kinase kinase 3 (Homo sapiens), Q99759 | bead-based flow cytometry, Alexa488-MEK5 binding to MEKK3; actives lie on both sides; 0 = blocked by unlabeled MEK5, 100 = vehicle | binding response (% of control), % at 10 µM | 1.4% of 290,000 active | AID 1529, 2009;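 active = binding response more than 3 SD above or below the average of its plate-row segment, actives on both sides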;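 also: Alexa488 bead fluorescence after subtracting the streptavidin-only scavenger bead signal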
MEKK2mut PB1 HTS = MEK5 binding signal on mutant MEKK2 PB1, primary screen, biochemical, multiplex bead flow cytometry, Alexa488-MEK5 | Alexa488-MEK5 binding to MEKK2 mutant | percent response, % at 10 µM | 0.35% of 290,000 active | AID 1530, 2009; in the data active = percent response above about 24%, passing the limit was not always enough
DSG3 Ab inh = inhibitors of pemphigus antibody binding to DSG3, primary screen, biochemical, bead-based, flow cytometry, scFv-GFP | Desmoglein-3 (Homo sapiens), P32926 | DSG3-coupled beads, scFv-anti-DSG3-GFP binding; stronger effect = lower value | binding (percent of control), % at 10 µM | 0.48% of 310,000 active | AID 588358, 2011;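 active = binding more than 3 SD below its plate's average and above zero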;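 also: hits lower antibody fragment binding to DSG3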
Target sequence (P32926 whole entry, looked up, the tested form may be a part): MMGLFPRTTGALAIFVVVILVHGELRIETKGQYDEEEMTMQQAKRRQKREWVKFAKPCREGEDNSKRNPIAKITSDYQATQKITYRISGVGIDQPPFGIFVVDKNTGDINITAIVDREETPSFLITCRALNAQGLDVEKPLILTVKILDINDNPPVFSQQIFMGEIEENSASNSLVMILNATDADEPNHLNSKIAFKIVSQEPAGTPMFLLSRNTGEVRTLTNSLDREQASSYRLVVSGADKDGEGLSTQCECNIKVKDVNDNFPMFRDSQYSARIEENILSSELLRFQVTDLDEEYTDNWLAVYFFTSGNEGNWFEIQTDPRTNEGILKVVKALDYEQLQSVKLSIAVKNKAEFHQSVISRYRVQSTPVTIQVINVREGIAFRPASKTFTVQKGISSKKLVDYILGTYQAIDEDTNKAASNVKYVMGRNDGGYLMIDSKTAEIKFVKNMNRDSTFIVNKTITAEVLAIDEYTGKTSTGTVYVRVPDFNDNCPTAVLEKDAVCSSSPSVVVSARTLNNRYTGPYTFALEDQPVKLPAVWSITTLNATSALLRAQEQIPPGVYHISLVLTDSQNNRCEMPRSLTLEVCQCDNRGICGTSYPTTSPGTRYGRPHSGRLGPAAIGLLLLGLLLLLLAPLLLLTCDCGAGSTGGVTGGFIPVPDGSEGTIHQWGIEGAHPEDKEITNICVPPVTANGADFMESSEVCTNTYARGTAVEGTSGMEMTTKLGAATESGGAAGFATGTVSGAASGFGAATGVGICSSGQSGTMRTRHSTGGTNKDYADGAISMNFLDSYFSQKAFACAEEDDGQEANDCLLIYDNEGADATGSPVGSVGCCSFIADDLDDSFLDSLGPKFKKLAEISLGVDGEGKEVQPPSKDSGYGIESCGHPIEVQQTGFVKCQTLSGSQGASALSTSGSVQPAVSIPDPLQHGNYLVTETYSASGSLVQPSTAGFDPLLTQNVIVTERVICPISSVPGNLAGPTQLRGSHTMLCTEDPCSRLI
Apaf1 inhib = inhibitors of human Apaf-1 apoptosome, primary screen, biochemical, DEVD-Rh110 fluorescence, uHTS | AID 489030, 2010 | Apoptotic protease-activating factor 1 (Homo sapiens), O14727 | inhibition, % at 20 µM | 0.71% of 330,000 active | reconstituted apoptosome caspase-3 activity; active = inhibition of at least 40% at 20 µM
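Assay system – apoptosome proteins · Medium – Hepes buffer, pH 7.5 · Also added – cytochrome c with DEVD-Rh110 · Timing – 30 min compound preincubation, 50 min activation, room temperature · Detection – Rh110 fluorescence, excitation 480 nm, emission 540 nm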
MEKK2wt PB1 HTS = modulators of MEK5 binding to wildtype MEKK2, primary screen, biochemical, multiplex bead flow cytometry, Alexa488-MEK5. Mitogen-activated protein kinase kinase kinase 2 (Homo sapiens), Q9Y2U5. Alexa488-MEK5 binding to MEKK2 WT; actives lie on both sides. binding response (% of control), % at 10 µM. 1.1% of 290,000 active. AID 1531, 2009; in the data active = binding response below about 67% or above about 130%
Apaf-1 inh conf = Apaf-1 inhibitors, single-dose retest, confirmation, biochemical, fluorescence, DEVD-Rh110, 20 µM. shares compounds with Apaf1 inhib. reconstituted apoptosome, caspase-3 DEVD-Rh110 fluorescence. inhibition, % at 20 µM. 25% of 1,800 active. AID 504614, 2011;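 active = mean inhibition of at least 40% at 20 µM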
Rh110 interf inh = Rh110 fluorescence interference by putative Apaf-1 inhibitors, confirmation, artefact control for Apaf-1 inhibitor project, biochemical, 20 µM. shares compounds with Apaf1 inhib. quenched caspase reaction. activation (fluorescence interference), % at 20 µM. 1,800 tested, under 10 active. AID 504615, 2011;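 active = signal rise of 40% or more at 20 µM, treated as a fluorescence artifact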
Fluor interf inh = fluorescence interference of Apaf-1 inhibitor hits, dose response, artefact control for Apaf-1 inhibitor project; 460 tested, under 10 active; fluorescence interference counterscreen, Apaf-1 assay format; shares compounds with Apaf1 inhib; IC50, µM; call rule not given here
Large screens that a line does not name were inactive (follow-up assays come after a bar, where shown).

CCCCNC(=O)c1c(N)n(CCCOC)c2nc3ccccc3nc12	Apaf1 inhib 90 | Apaf-1 inh conf 50 | Rh110 interf inh inactive | Fluor interf inh inactive
CCN(CC)C(=O)c1ccc(NC(=O)c2ccc(-n3cncn3)c([N+](=O)[O-])c2)cc1	none (no result: MEKK3 PB1 HTS, MEKK2mut PB1 HTS, MEKK2wt PB1 HTS)
COc1cc(OC)c2c(c1)O[C@@H](c1ccc(OC)c(OC)c1)[C@H](O)C2	none
CCOC(=O)c1c(NS(=O)(=O)c2ccccc2)n(CCCOC)c2nc3ccccc3nc12	Apaf1 inhib 96 | Apaf-1 inh conf 76 | Rh110 interf inh inactive | Fluor interf inh inactive
Nc1c(C(=O)OCC2CCCO2)c2nc3ccccc3nc2n1Cc1cccs1 (centres undefined)	Apaf1 inhib 56 | Apaf-1 inh conf inactive | Rh110 interf inh inactive
CCCCn1c(=O)c(C(=O)NCc2ccccc2)c(O)c2ccccc21	none
Cc1nc2c(=O)n(C)c(=O)nc-2n(C)n1	Apaf1 inhib 99 | Apaf-1 inh conf 100 | Rh110 interf inh inactive | Fluor interf inh inactive
COCCOC(=O)c1c(N)n(Cc2ccc(OC)cc2)c2nc3ccccc3nc12	Apaf1 inhib 66 | Apaf-1 inh conf inactive | Rh110 interf inh inactive
Nc1c(C(=O)NCC2CCCO2)c2nc3ccccc3nc2n1Cc1ccco1 (centres undefined)	none
CC(C)CCn1c(N)c(C(=O)NCc2cccs2)c2nc3ccccc3nc21	Apaf1 inhib 89 | Apaf-1 inh conf inactive | Rh110 interf inh inactive
CCOC(=O)c1c(N)n(Cc2ccc(OC)cc2)c2nc3ccccc3nc12	none (no result: UBC13 inh, DSG3 Ab inh, Apaf1 inhib)
CC(C)OCCCNC(=O)c1c(N)n(Cc2cccs2)c2nc3ccccc3nc12	Apaf1 inhib 95 | Apaf-1 inh conf inactive | Rh110 interf inh inactive
COC(=O)C1=C(c2cc3ccccc3s2)C[C@@H]2CC[C@H]1N2C(=O)NCCCOC(C)C	none
Cc1ccc(C[n+]2c(-c3ccc(C)cc3)cc(-c3ccc(C)cc3)cc2-c2ccc(C)cc2)cc1	Apaf1 inhib 79 (no result: MEKK3 PB1 HTS, MEKK2mut PB1 HTS, MEKK2wt PB1 HTS) | Apaf-1 inh conf inactive | Rh110 interf inh inactive
